Results on four compounds are retold here after ChEMBL document CHEMBL3872222, “Synthesis of novel curcuminoids accommodating a central β-enaminone motif and their impact on cell growth and oxidative stress” (Eur J Med Chem, 2016).

Converted amounts (≈) assume the structure as drawn.

Data set [1] relates to CHO. The data set is described as follows: Effect on oxidative stress in CHO cells assessed as intracellular ROS level at 10 uM after overnight incubation by DCFH-DA staining based fluorescence assay relative to control. It is filed as functional, Cricetulus griseus. The method in brief:
(§1)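 Cells grown in DMEM+glutamax, 1% NEAA, 1% P/S, 10% FBS; seeded 20000/well, treated at confluency overnight in serum-free medium, DMSO under 0.1% final. Loaded with 20 μM DCFH-DA 30 min at 37 °C, 10% CO2; washed, phenol red-free medium 1 h, then serum-free medium; fluorescence ex 485/em 535 nm. Percent of untreated; two-tailed unequal-variance t-test, n≥6.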

The nature of data set [2]: Growth inhibition of differentiated human Caco2 cells measured after 72 hrs by SRB assay. The class given is cell-based. The conditions noted are these: Caco-2, 72 h. In a few lines:
(§2)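 20000 cells/well treated after 1 day at 1, 5, 10, 25 μM, serum-free, for 3 days. Fixed with 50% TCA 1 h at 4 °C, stained 30 min with 0.4% sulforhodamine B in 1% acetic acid, rinsed with 1% acetic acid, dye dissolved in 10 mM Tris, absorbance 490 nm; triplicate; IC50 derived.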

The nature of data set [3]: Antioxidant activity assessed as inhibition of DPPH radical activity at 1 uM measured after 30 mins under dark conditions by spectrophotometric analysis relative to control. The class given is functional.
A short description of data set [4]: Growth inhibition of CHOK1 cells measured after 72 hrs by SRB assay. The class given is functional, cell-based. The following applies: Cricetulus griseus, CHO-K1, 72 h. The method in brief: as §2
In general terms: In SRB staining, fixed cells bind dye roughly in proportion to their protein.

Data set [5] can be described thus: Growth inhibition of differentiated human Caco2 cells assessed as mitochondrial activity measured after 72 hrs by MTT assay. The class given is cell-based. The conditions noted are these: Caco-2, 72 h. In a few lines:
(§3)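 Seeded 20000 cells/well in DMEM+glutamax, NEAA, P/S, FBS; after 1 day treated 1, 5, 10, 25 μM in serum-free medium (DMSO under 0.1%) for 3 days. MTT (5 mg/ml in PBS) 2 h at 37 °C, 10% CO2 in dark; formazan dissolved in DMSO, absorbance 570 nm; triplicate; IC50 derived.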
(In general: Tetrazolium assays rely on reduction of a dye to a coloured formazan, in cell work by metabolically active cells.)

Data set [6] deals with CHO. The data set is described as follows: Effect on oxidative stress in CHO cells assessed as intracellular ROS level at 1 uM after overnight incubation by DCFH-DA staining based fluorescence assay relative to control. The class given is functional, Cricetulus griseus. The method in brief:
as §1

Data set [7] is described as follows: Growth inhibition of human HT-29 cells measured after 72 hrs by SRB assay. The class given is functional, cell-based. The conditions noted are these: HT-29, 72 h. In a few lines:
as §2

Data set [8] relates to HT-29. The data set is described as follows: Effect on oxidative stress in human HT-29 cells assessed as intracellular ROS level at 1 uM after overnight incubation by DCFH-DA staining based fluorescence assay relative to control. The class given is functional. The method in brief:
as §1

Data set [9] relates to Caco-2. The data set is described as follows: Effect on oxidative stress in undifferentiated human Caco2 cells assessed as intracellular ROS level at 10 uM after overnight incubation by DCFH-DA staining based fluorescence assay relative to control. It is filed as functional. In a few lines: as §1
Data set [10] in a line: Growth inhibition of human HT-29 cells assessed as mitochondrial activity measured after 72 hrs by MTT assay. It is filed as functional, cell-based. The following applies: HT-29, 72 h. The method in brief: as §3
For data set [11], the system named is EA.hy 926. The data set can be described thus: Effect on oxidative stress in human EAhy926 cells assessed as intracellular ROS level at 1 uM after overnight incubation by DCFH-DA staining based fluorescence assay relative to control. The class given is functional. In a few lines: as §1
The subject of data set [12] is Caco-2. The data set can be described thus: Effect on oxidative stress in undifferentiated human Caco2 cells assessed as intracellular ROS level at 1 uM after overnight incubation by DCFH-DA staining based fluorescence assay relative to control. The class given is functional. The method in brief:
as §1

Data set [13] can be described thus: Growth inhibition of human EAhy926 cells measured after 72 hrs by SRB assay. The following applies: EA.hy 926, 72 h. The class given is cell-based. The method in brief: as §2
In data set [14] the test system is EA.hy 926. The data set is described as follows: Effect on oxidative stress in human EAhy926 cells assessed as intracellular ROS level at 10 uM after overnight incubation by DCFH-DA staining based fluorescence assay relative to control. It is filed as functional. The method in brief:
as §1

Data set [15] can be described thus: Growth inhibition of undifferentiated human Caco2 cells measured after 72 hrs by SRB assay. The class given is functional, cell-based. The conditions noted are these: Caco-2, 72 h. In a few lines: as §2
Data set [16] relates to HT-29. The data set can be described thus: Effect on oxidative stress in human HT-29 cells assessed as intracellular ROS level at 10 uM after overnight incubation by DCFH-DA staining based fluorescence assay relative to control. The class given is functional. In a few lines:
as §1

The nature of data set [17]: Solubility of the compound in serum-free DMEM assessed as compound concentration required for crystal formation measured after 1 day by microscopic analysis. It is filed as physicochemical. The conditions noted are these: 24 h. In a few lines:
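Compound at 0, 0.5, 1, 5, 10, 25 and 50 μM in serum-free DMEM incubated 1 day at 37 °C, 10% CO2, then examined for crystal formation.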

A short description of data set [18]: Growth inhibition of human EAhy926 cells assessed as mitochondrial activity measured after 72 hrs by MTT assay. The class given is cell-based. The following applies: EA.hy 926, 72 h. The method in brief: as §3
A short description of data set [19]: Antioxidant activity assessed as trolox equivalent of ferric ion reducing activity using Fe3+-TPTZ by measuring Fe2+-TPTZ formation after 4 mins by UV-vis spectrophotometry based FRAP assay. It is filed as functional. In a few lines: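 FRAP reagent: 300 mM acetate buffer, 10 mM TPTZ in ethanol and 20 mM FeCl3 (in dilute HCl) combined 10:1:1, TPTZ and iron freshly made. Sample mixed 1:9 with reagent; absorbance 593 nm after 4 min. Expressed as trolox equivalents per μM from slope of linear plot versus analog concentration.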

Data set [20] can be described thus: Growth inhibition of CHOK1 cells assessed as mitochondrial activity measured after 72 hrs by MTT assay. It is filed as functional, cell-based. The following applies: Cricetulus griseus, CHO-K1, 72 h. The method in brief: as §3
Data set [21] can be described thus: Growth inhibition of undifferentiated human Caco2 cells assessed as mitochondrial activity measured after 72 hrs by MTT assay. The following applies: Caco-2, 72 h. It is filed as functional, cell-based. In a few lines: as §3

What is called IC50 is the concentration needed to halve the response being measured. The term inhibition denotes the share of the control response that was lost under treatment. In general, solubility refers to how much of the substance goes into solution per volume. For the compound `CCC(C)NC(=C\C(=O)/C=C/c1ccc(O)c(OC)c1)/C=C/c1ccc(O)c(OC)c1` (centres undefined), the Activity in [1] is given as 112%; in data set [6], 107%; in data set [8] it was 99%; in data set [9] it was 66%; in data set [11], 85%; in data set [12] it was 91%. For the same compound, the Activity in [14] turned out to be 184%; in [16] it was 90%; in data set [19] it was 1.08 µMequiv/µM. For the same compound, the concentration for half-maximal inhibition (IC50) in data set [2] is more than 25 µM; in data set [4], more than 25 µM; in [5], more than 25 µM; in data set [7], 22.3 µM; in data set [10], more than 25 µM; in data set [13] it was more than 25 µM. Moreover, the half-inhibitory concentration (IC50) in data set [15], in data set [18], in data set [20] and in [21] was more than 25 µM in each case. Moreover, the inhibition in [3] was 0.13%. Besides, the solubility in [17] was 50 µM (≈ 21.2 µg/mL).

Consider `COc1cc(/C=C/C(=O)/C=C(/C=C/c2ccc(OC(C)=O)c(OC)c2)NCC(C)C)ccc1OC(C)=O`, for which the Activity in data set [1] was 111%; in [6], 111%; in [8], 95%; in data set [9], 77%; in data set [11] it was 104%; in data set [12] it was 96%. Moreover, the Activity in data set [14] was determined as 240%; in data set [16], 96%; in [19], 0.04 µMequiv/µM. Further, the IC50 in data set [2], in data set [4], in data set [5], in [7], in [10] and in [13] was more than 25 µM each time. Moreover, the half-maximal inhibitory concentration (IC50) in data set [15], in data set [18], in data set [20] and in data set [21] was more than 25 µM each time. In [3], the inhibition stood at 0%. For the same compound, the solubility in data set [17] is 5 µM (≈ 2.54 µg/mL).

Consider `COc1cc(/C=C/C(=O)CC(=O)/C=C/c2ccc(OC(C)=O)c(OC)c2)ccc1OC(C)=O`, for which the Activity amounted to 112% in data set [1]; 128% in [6]; 79% in data set [8]; 90% in data set [9]; 114% in data set [11]; 93% in data set [12]. Besides, the Activity is 189% in data set [14], 76% in data set [16] and 0.03 µMequiv/µM in data set [19]. In addition, the half-inhibitory concentration (IC50) in data set [2], in data set [4], in data set [5], in [7], in [10] and in [13] was more than 25 µM throughout. Besides, the 50% inhibitory concentration (IC50) in [15], in data set [18], in [20] and in data set [21] was more than 25 µM each time. Moreover, the inhibition in [3] came to 0%. For the same compound, the solubility in data set [17] was 0.5 µM (≈ 0.226 µg/mL).

With `O=C(/C=C(/C=C/c1ccc(O)cc1)NC1CCCCC1)/C=C/c1ccc(O)cc1`, the Activity in [1] is 150%; in data set [6], 111%; in data set [8], 77%; in [9], 82%; in data set [11] it was 129%; in data set [12], 97%. For the same compound, the Activity in data set [14] turned out to be 299%; in [16], 80%; in [19], 0.56 µMequiv/µM. Further, the half-maximal inhibitory concentration (IC50) in data set [2] was more than 25 µM; in data set [4], 11.6 µM; in [5] it was more than 25 µM; in data set [7], 5.9 µM; in [10] it was 4 µM; in data set [13] it was 4.2 µM. For the same compound, the concentration for half-maximal inhibition (IC50) in data set [15] stood at 6.9 µM; in data set [18], 3.3 µM; in data set [20], 9.2 µM; in data set [21], 7.8 µM. In addition, the inhibition in [3] stood at 0.03%. Also, in [17], the solubility was 5 µM (≈ 1.95 µg/mL).
